Compound activity (PubChem BioAssay)
A selection: hits, their analogues and other compounds. The true share with any hit is near 5.7%.
Mdm2 MdmX PPI: inhibitors of human Mdm2-MdmX association, primary screen, cell-based, luminescence, split luciferase, SaOS-2, uHTS; inhibition, % at 8 µM; AID 485346, 2010; Protein Mdm4 (Homo sapiens) + E3 ubiquitin-protein ligase Mdm2 (Homo sapiens), …; SaOS-2 split-luciferase Mdm2/MdmX complementation; 3% of 330,000 active;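 active means inhibition of at least 50% at 8 µM in the primary screen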
CSC inhib: cancer stem cell viability inhibitors, primary screen, luminescence; cancer stem cell-like cells viability; inhibition, % at 7.5 µM; 1.1% of 300,000 active; AID 2717, 2010; in the data active means inhibition above about 75%; inconclusive means no clear call, values can overlap the other calls; tested in HMLE shEcad cells
Calb FLC: C. albicans growth inhibition with fluconazole, primary screen, CaCi-2 strain, Alamar Blue fluorescence; 0.57% of 300,000 active; C. albicans CaCi-2 (fluconazole-resistant clinical isolate) + fluconazole, 48 h; growth inhibition, % (test concentration not listed); AID 1979, 2009;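 active means growth inhibition above about 58% in most replicates, limit read from the data, passing the limit was not always enough; inconclusive means exactly half the replicates above a set limit; inactive means most replicates below a set limit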;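 further: all wells also contain fluconazole at 8 µg/ml as a sub-toxic cotreatment; 0% = median of DMSO wells and 100% = median of geldanamycin control wells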
Beta apoptosis: inhibitors of cytokine-induced beta cell apoptosis, primary screen, luminescence; INS-1E cytokine-induced death, ATP luminescence, 48 h; percent of positive-control rescue, neutral wells zero; protection from apoptosis, % (test concentration not listed); 0.8% of 300,000 active; AID 435005, 2010;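 active means Every replicate reaches about 75%, or at least half do and their mean reaches it too, limit read from the data; inconclusive means At least half of replicates reach the limit but their mean does not; inactive means Under half of replicates reach the limit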;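 further: 0% = cytokine-treated negative control wells and 100% = positive control rescue; higher means more ATP so stronger rescue from cytokine killing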
SKKanGAS inh: S. pyogenes SKKanGAS growth inhibitors in kanamycin, primary screen, streptokinase expression inhibitor project, SKKanGAS strain, BacTiter-Glo luminescence. 6 h. 1.3% of 300,000 active. inhibition, % at 7.5 µM. AID 1662, 2009;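 active means mean replicate score, as percent of positive control median, at least 50; inconclusive means mean below 50 but one replicate at or above 50; inactive means mean and every replicate below 50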;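 further: strain carries kanamycin resistance gene driven by streptokinase promoter and grows in 40 µg/ml kanamycin; loss of luminescence reflects streptokinase promoter inhibition or plain growth inhibition; 0% = median of DMSO wells and 100% = positive control at its reference dose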
T cruzi repl: inhibitors of intracellular T. cruzi growth, primary screen, luminescence, NIH3T3 host cells | inhibition, % (concentration not given with the values) | T. cruzi beta-gal in NIH3T3, 90 h | 1.4% of 300,000 active | AID 1885, 2009;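 active means mean inhibition across valid replicates above about 55%, limit read from the data; inconclusive means mean below that limit but half or more replicates reach it; inactive means mean below it, under half of replicates reach it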;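 further: signal also drops with host cell toxicity which is not excluded here; 0% = plate median of DMSO wells and 100% = zero luminescence signal; higher percent means less beta-gal luminescence so fewer parasites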
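System: NIH/3T3 fibroblasts plus reporter T. cruzi. Medium: DMEM plus 2% FBS. Probe or stimulus: 5000 reporter trypomastigotes per well. Compound: single 50 nL compound addition per well in DMSO. Incubation: co-culture of at least 90 h after 3 h attachment. Detection: GalScreen β-gal luminescence, detergent lysis, 60 min. Evaluation: parasite load inhibition, %.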
An asterisk follows results filed as active; ? = inconclusive; . = no result given.

SMILES	Mdm2 MdmX PPI	CSC inhib	Calb FLC	Beta apoptosis	SKKanGAS inh	T cruzi repl
Cc1c(CCC(=O)O)c(=O)oc2c(C)c(OCc3cc4c(cc3Cl)OCO4)ccc12	-19	3	9	-5	67*	-8
O=[N+]([O-])c1ccc(O)c(P(=O)(c2ccccc2)c2ccccc2)c1	20	12	100*	-6	-1	-6
Cc1ccc(Sc2cc(NCCCO)c([N+](=O)[O-])c3nonc23)cc1	24	7	0	-11	4	56*
Cc1ccc(-c2nnc(NC(=O)c3ccc([N+](=O)[O-])o3)o2)c(C)c1	25	-1	85*	-4	70*	49
O=C(Nc1ccc(NC(=O)c2ccc([N+](=O)[O-])o2)cc1Cl)c1ccco1	35	54	-1	0	8	13
O=C(NC(=S)Nc1ccccc1[N+](=O)[O-])c1ccccc1	-27	5	-7	7	0	8
CCOC(=O)c1c(NC(=S)Nc2ccccc2)sc2c1CC(C)(C)SC2	-22	-9	-8	5	28	-6
NC(=O)CC[C@H](NC(=O)c1ccc(F)cc1)C(=O)N1CCN(Cc2ccc3c(c2)OCO3)CC1	30	-9	.	-10	.	.
COc1ccc(-n2c(C(C)n3nc(C)c([N+](=O)[O-])c3C)n[nH]c2=S)cc1 (configuration not stated)	-14	3	4	5	4	-10
CC1CCC2(CC1)NC(=O)N(CC(=O)Nc1ccc(C(N)=O)cc1)C2=O (configuration not stated)	6	-14	.	2	.	.
Cc1ccc(CSCC(=O)N2CCN(c3ccc(F)cc3)CC2)cc1	-12	-8	2	0	-4	57*
COc1cccc(NC(=O)Cn2nnc(C(=O)NCCc3ccccc3)c2N)c1	18	-10	-3	-7	-2	2
CCN(CC)c1ccc(N=C2C(=O)Nc3ccccc32)cc1	1	-13	-23	87*	11	51
CCc1cc2c(=O)c(-c3ccc4c(c3)OCCO4)coc2c(CN2CCCCC2C)c1O (configuration not stated)	24	24	30	7	?	56*
O=C(CN1CCN(S(=O)(=O)c2ccc(Br)cc2)CC1)N/N=C/c1ccc(Br)s1	32	-1	-13	-3	33	63*
CC1(C)CN(c2ccccc2)N(C(=O)c2ccc(C#N)cc2)C1=O	7	91*	85*	-11	1	.
Cc1ccc(C)c(OCCCN2CCNCC2)c1	14	-8	3	-12	1	9
CCOc1ccc(-n2c(SCc3nc(-c4ccc(C)cc4)no3)nnc2-c2ccncc2)cc1	-33	-8	15	0	-8	58*
C=CCSc1nc(-c2ccccc2)c2cc(Cl)ccc2n1	4	-19	-1	7	57*	18
O=C(C1=C[C@@H](c2ccc(Br)cc2)C[C@@H](OCCCCO)O1)N1CCN(Cc2ccc3c(c2)OCO3)CC1	36	-6	-15	-1	8	24
COc1ccc(-c2csc(-c3ccc(O)cc3)n2)cc1	-26	90*	-7	6	18	-35
CCOc1ccc(NC(=O)CCC(=O)N/N=C/c2ccc3c(c2)OCO3)cc1	22	-2	111*	-7	-8	4
Cc1cccc(CN2C(=O)c3ccccc3Sc3ccc(C(=O)NCCCN4CCOCC4)cc32)c1	18	-1	2	0	3	28
CCOC(=O)c1c(C)n(C)c2ccc(OCC(O)CNCCc3ccccc3)cc12 (configuration not stated)	21	2	-18	-3	5	55*
C=CCn1c(O)c(C2=c3ccccc3=NC2=O)c2ccccc21	31	96*	1	7	6	?
SMILES	Mdm2 MdmX PPI	CSC inhib	Calb FLC	Beta apoptosis	SKKanGAS inh	T cruzi repl
O=C1CCC(/C=C/c2ccccc2)=NN1Cc1ccc(Cl)c(Cl)c1	-16	-11	-4	-17	53*	-2
CCN(CC)CCNc1nc(-c2ccccc2)c2c(c1C#N)CC(C)(C)OC2	31	-7	-7	-5	-2	56*
COc1ccc(-c2csc(-c3ccccc3)n2)c(OC)c1	-363	11	99*	.	27	-9
N=C1SCC(=O)N1c1ncc(Cc2cccc(Cl)c2)s1	.	.	13	.	84*	15
Cc1cc(C)c(NC(=O)CN(C)C(=O)CCC(=O)c2ccc(C)s2)c(C)c1	15	.	.	.	.	.
COc1ccc(CCC(C)NCC2CCCCC2)cc1 (configuration not stated)	-34	93*	-27	-7	4	-5
CCc1ccccc1NC(=O)NNS(=O)(=O)c1cc(C)ccc1C	-3	-3	12	-13	51*	-15
CCOC(=O)Cc1cnc(NC(=O)CSc2nc(C)c(CC)c(=O)[nH]2)s1	-23	6	-5	-5	14	-5
Cc1nnc(SC(C)C(=O)Nc2ccc3ccccc3c2)n1C (configuration not stated)	30	-15	.	1	.	.
OCC1(Cc2ccccc2)CCCN(Cc2ccn[nH]2)C1 (configuration not stated)	7	-6	1	1	11	-15
COc1cc(/C=N/NC(=O)Cn2nc([N+](=O)[O-])cc2C)cc(Br)c1OCc1ccccc1	17	-10	0	8	36	28
CSCC[C@H](NC(=O)c1nn(C)c(=O)c2ccccc12)c1nc2ccccc2[nH]1	16	0	5	-7	74*	1
Cc1cc(C)cc(-n2c(C)cc(/C=C3\C(=N)N4N=C(CC(C)C)SC4=NC3=O)c2C)c1	8	103*	47	12	69*	16
C#CCOCCOCCOCCNc1nc(N2CCN(C(=O)Cn3cc(CCCCN)nn3)CC2)nc(N2CCN(C(=O)[C@H]([C@@H](C)CC)n3cc(CCCCN)nn3)CC2)n1	-8	-8	.	4	.	.
COc1cc(S(=O)(=O)N2CCN(Cc3ccc4c(c3)OCO4)CC2)ccc1NC(C)=O	3	11	.	-2	.	.
O=C(c1ccc([N+](=O)[O-])s1)N1CCN(c2ccccn2)CC1	16	-2	0	5	6	34
CCOC(=O)C1CCN(C(=O)C(=O)c2cn(CC(=O)N3CCCCCC3)c3ccccc23)CC1	16	.	-15	7	18	62*
Cc1ccc(/C=N/NC(=O)c2cccc(NC(=O)c3ccccc3Cl)c2)o1	-4	-3	-1	-1	7	11
O=C(Cn1nnc(-c2ccccc2)n1)N/N=C/c1cc([N+](=O)[O-])c(Cl)cc1Cl	-25	-5	5	-6	-6	4
CCOCCCNC(=O)C1(O)c2ccccc2NC(=O)N1c1ccc(Cl)cc1 (configuration not stated)	9	4	-7	-3	-2	10
O=C(Nc1ccc(F)cc1)N1CCc2ccccc2C1	-24	13	?	-2	4	7
